Data on two compounds can be found in ChEMBL document CHEMBL1121701, “Inhibition of liver alanine aminotransferase activity by some benzophenanthridine alkaloids” (J Med Chem, 1981).

The nature of series [1]: The stability constant of adduct formation for glutathione at pH 6.25. It is filed as ADME. A digest of the protocol: (§1)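 Thiol–alkaloid adduct stability constants measured by UV-vis spectrophotometry at 20 °C in 10-mm cells. Aqueous solutions held 4×10^-6 M alkaloid, 4×10^-6 to 1.6×10^-2 M thiol and 4×10^-3 M hexadecyltrimethylammonium bromide. Phosphate buffers of ionic strength 0.05 at the stated pH.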

The nature of series [2]: The stability constant of adduct formation for thioethanol at pH 5.68. It is filed as ADME. Summed up:
as §1

A short description of series [3]: The stability constant of adduct formation for cysteine at pH 5.68. The format is ADME. Summed up: as §1
Series [4] has as its target T1, Alanine aminotransferase 1 (Rattus norvegicus) (UniProt P25409).
T1 sequence (whole entry): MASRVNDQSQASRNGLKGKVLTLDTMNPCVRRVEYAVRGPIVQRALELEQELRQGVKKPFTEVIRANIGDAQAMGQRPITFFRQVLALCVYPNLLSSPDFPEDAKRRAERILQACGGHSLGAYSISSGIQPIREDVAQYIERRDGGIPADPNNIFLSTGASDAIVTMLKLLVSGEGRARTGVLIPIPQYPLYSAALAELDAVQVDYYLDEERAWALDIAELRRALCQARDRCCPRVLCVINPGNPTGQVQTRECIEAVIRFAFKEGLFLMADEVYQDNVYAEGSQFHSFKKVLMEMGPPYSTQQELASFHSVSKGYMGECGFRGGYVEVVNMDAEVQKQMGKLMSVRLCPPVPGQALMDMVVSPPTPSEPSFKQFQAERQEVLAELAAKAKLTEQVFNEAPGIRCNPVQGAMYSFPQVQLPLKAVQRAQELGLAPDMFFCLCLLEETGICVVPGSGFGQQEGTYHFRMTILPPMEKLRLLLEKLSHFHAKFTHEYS
The series is described as follows: Inhibitory activity against alanine aminotransferase was measured. Summed up:
(§2)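 Partially purified rat liver ALT (ammonium sulfate fraction from prednisolone-treated male Wistar rats, lyophilized, diluted in 0.1 M pH 7.4 potassium phosphate). Enzyme preincubated with alkaloid at pH 7.4, room temperature, 30 min. Then added to substrate (8.33×10^-2 M L-alanine, 1.67×10^-3 M 2-oxoglutarate, pH 7.4) at 30 °C. Product read by 2,4-dinitrophenylhydrazine, alkaline NaOH, A505.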

The target of series [5] is T1, Alanine aminotransferase 1 (Rattus norvegicus). The series is described as follows: Effect of glutathione on alanine aminotransferase inhibition by the compound at 10E-5. As to conditions: for inhibition: concentration not given here. A digest of the protocol: (§3)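 ALT alkaloid-inhibition assay at 30 °C (L-alanine/2-oxoglutarate substrate, pH 7.4 phosphate, 2,4-dinitrophenylhydrazine read-out at 505 nm). Substrate solution contained 10^-2 M of the thiol. Percent inhibition compared against thiol-free substrate.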

For series [6] the target is unchanged. The series is described as follows: Concentration for complete inactivation of alanine aminotransferase. Summed up: as §2
Series [7] has the same target. The series is described as follows: Effect of cysteine on alanine aminotransferase inhibition by the compound at 10E-5. As to conditions: for inhibition: concentration not given here. Summed up:
as §3

A short description of series [8]: The stability constant of adduct formation for cysteine at pH 6.25. The format is ADME. Summed up: as §1
Series [9] is described as follows: The stability constant of adduct formation for thioethanol at pH 6.25. The format is ADME. Summed up: as §1
Series [10] addresses T1, Alanine aminotransferase 1 (Rattus norvegicus). The series is described as follows: Effect of thioethanol on alanine aminotransferase inhibition by the compound at 10E-5. The conditions noted are these: for inhibition: concentration not given here. Summed up: as §3
Series [11] in a line: The stability constant of adduct formation for glutathione at pH 5.68. It is filed as ADME. Summed up: as §1
Series [12] in a line: The stability constant of adduct formation for cysteine at pH 5.69. The format is ADME. Summed up: (§4)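 Spectrophotometric measurement at 20 °C in 10-mm cells, with pH checked by meter. Aqueous solutions held 4×10^-6 M alkaloid, 4×10^-6 to 1.6×10^-2 M thiol, and 4×10^-3 M hexadecyltrimethylammonium bromide, in phosphate buffers of ionic strength 0.05. The stability constant (K) of the thiol–iminium adduct was taken at the stated pH.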

Series [13] in a line: The stability constant of adduct formation for cysteine at pH 5.28. The format is ADME. A digest of the protocol:
as §4

Series [14] is described as follows: The stability constant of adduct formation for thioethanol at pH 5.28. The format is ADME. Summed up: as §4
A short description of series [15]: The stability constant of adduct formation for glutathione at pH 5.69. It is filed as ADME. A digest of the protocol: as §4
A short description of series [16]: The stability constant of adduct formation for glutathione at pH 5.28. It is filed as ADME. Summed up:
as §4

Series [17] can be described thus: The stability constant of adduct formation for thioethanol at pH 5.69. It is filed as ADME. A digest of the protocol: as §4

SMILES strings stand for the structures.

As for `COc1ccc2c(c[n+](C)c3c4cc5c(cc4ccc23)OCO5)c1OC.[Cl-]` [CHELERYTHRINE CHLORIDE], the “Log K” value in series [1] was found to be 4.39; in series [2] it was 3.46; in series [3], 2.74; in series [8], 3.09; in series [9], 4.05; in [11], 4.39. Besides, the ID50 in [4] is 4 µM. Besides, the Protection in [5] is 70%; in series [7], 5%; in [10] it was 55%. Further, the figures for the inhibition in series [5], in [7] and in [10] were 13%, 40% and 23%, respectively. Further, the Concentration in series [6] amounted to 30 µM.
With `C[n+]1cc2c3c(ccc2c2ccc4cc5c(cc4c21)OCO5)OCO3` [SANGUINARIUM], the “Log K” value in series [12] stood at 3.33; in series [13], 2.97; in series [14], 3.77; in series [15], 4.79; in series [16] it was 4.64; in series [17] it was 4.01. In addition, in series [4], the ID50 is 3.4 µM. The Protection in series [5] stood at 81%; in series [7], 5%; in series [10], 75%. Besides, the inhibition in series [5] is 15%; in series [7] it was 74%; in series [10] it was 20%. The compound further displayed a Concentration in series [6] of 50 µM.

The inhibition is the drop in the measured response relative to a control, in per cent. High values mean strong suppression, low ones little suppression.
